Source: ChEMBL document CHEMBL1143839, “Antiplasmodial activity of lauryl-lysine oligomers” (Antimicrob Agents Chemother, 2007)

Key:
[1] = Ratio of IC50 for dog MDCK cells to IC50 for Plasmodium falciparum W2; assay type: functional
[2] = Toxicity against human erythrocytes assessed as hemolysis at 100 uM after 1 hr; assay type: cell-based, Erythrocyte; conditions: read-out: Activity
Method in brief: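 Heparinized fresh human blood washed three times in PBS (200 × g, 2 min), mixed with compound in PBS to 4% hematocrit. Incubated 1 h at 37°C with stirring, then centrifuged. Supernatant absorbance read at 460 nm. PBS alone gave baseline and 0.4% Triton X-100 gave 100% lysis. At least two independent experiments.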

Plasmodium falciparum = experiment: Antiplasmodial activity against Plasmodium falciparum W2 as reduced [3H]hypoxanthine uptake after 18 hrs
MDCK = experiment: Cytotoxicity against dog MDCK cells after 3.5 hrs by Alamar blue assay; assay type: cell-based; conditions: Canis lupus familiaris
Method in brief: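 Cells grown to confluence (~3 days) with different compound concentrations in parallel cultures. Viability then read by Alamar blue fluorescence 3.5 h after dye addition. Cycloheximide 10 µM added at start as positive control. IC50 taken as concentration reducing viability by 50%. At least two independent experiments in duplicate.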

[3] = Ratio of LC50 for erythrocytes to IC50 for Plasmodium falciparum W2; assay type: functional

SMILES | Ratio IC50 [1] | hemolysis at 1 h, 100 µM [2] [%] | IC50 (Plasmodium falciparum) [µM] | IC50 (MDCK) [µM] | Ratio LC50/IC50 [3]
NCCCCC(N)C(=O)NCCCCCCCCCCCC(=O)NC(CCCCN)C(=O)NCCCCCCCCCCCC(=O)NC(CCCCN)C(=O)O (stereo not given) | >51 | < 0.1 | 7.85 | > 400 | >6300
NCCCCC(N)C(=O)NCCCCCCCCCCCC(=O)NC(CCCCN)C(=O)NCCCCCCCCCCCC(=O)NC(CCCCN)C(=O)NCCCCCCCCCCCC(=O)NC(CCCCN)C(=O)O (stereo not given) | >157 | 2.3 | 1.72 | > 270 | 1263
CCCCCCCCCCCC(=O)NC(CCCCN)C(=O)NCCCCCCCCCCCC(=O)NC(CCCCN)C(=O)NCCCCCCCCCCCC(=O)NC(CCCCN)C(=O)O (stereo not given) | 88 | 13.3 | 0.85 | 75 | 442
NCCCCC(N)C(=O)NCCCCCCCCCCCC(=O)NC(CCCCN)C(=O)O (stereo not given) | >12 | < 0.1 | 68.2 | > 800 | >700
CCCCCCCCCCCC(=O)NC(CCCCN)C(=O)NCCCCCCCCCCCC(=O)NC(CCCCN)C(=O)O (stereo not given) | >28 | 4.9 | 3.54 | > 100 | 288
CCCCCCCCCCCC(=O)NC(CCCCN)C(=O)NCCCCCCCCCCCC(=O)NC(CCCCN)C(=O)NCCCCCCCCCCCC(=O)NC(CCCCN)C(=O)NCCCCCCCCCCCC(=O)NC(CCCCN)C(=O)O (stereo not given) | 1052 | 26.1 | 0.08 | 37 | 2317
NCCCCCCCCCCCC(=O)NC(CCCCN)C(=O)NCCCCCCCCCCCC(=O)NC(CCCCN)C(=O)O (stereo not given) | >32 | 0.14 | 4.63 | > 150 | 7714
NCCCCCCCCCCCC(=O)NC(CCCCN)C(=O)NCCCCCCCCCCCC(=O)NC(CCCCN)C(=O)NCCCCCCCCCCCC(=O)NC(CCCCN)C(=O)NCCCCCCCCCCCC(=O)NC(CCCCN)C(=O)O (stereo not given) | >47 | 24.6 | 1.59 | > 75 | 126
NCCCCCCCCCCCC(=O)NC(CCCCN)C(=O)NCCCCCCCCCCCC(=O)NC(CCCCN)C(=O)NCCCCCCCCCCCC(=O)NC(CCCCN)C(=O)O (stereo not given) | 650 | 3.4 | 0.14 | 91 | 10734
